Structures are written as SMILES.

Results on 5 molecules are retold here after ChEMBL document CHEMBL1121565, “Antiarrhythmic activity of amitriptyline analogues in conscious dogs after myocardial infarction: cyproheptadinium methiodide” (1980).

Experiment [1] deals with Canis familiaris. Put plainly: Evaluated for the antiarrhythmic activity in conscious dogs after myocardial infarction by observing for conversion to sinus rhythm. The class given is functional, Canis lupus familiaris, Heart. Put shortly: (§1)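 After 30-45 min of adjustment with lead II ECG recording (about 80-85% ectopic complexes), drug was given iv through a foreleg vein in 0.5 mL increments at 2-min intervals. Dosing stopped at sinus rhythm or 3.0 mg/kg total.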

Experiment [2] concerns Canis familiaris. Description: Evaluated for the antiarrhythmic activity in conscious dogs after myocardial infarction by observing 50% reduction in ectopic rate.. The class given is functional, Canis lupus familiaris, Heart. Summed up:
as §1

Experiment [3] deals with Canis familiaris. Description: Myocardial contractility was measured in dogs after 5 min of administration of 25 ug/Kg dose of the compound. The class given is functional, Canis lupus familiaris, Myocardium. Summed up: (§2)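 Anesthetized dogs with no cardiac insult were allowed about 30 min to stabilize after surgery, then given 25 µg/kg iv, followed by 50 µg/kg 30 min later. Arterial pressure, lead II ECG from limb needle electrodes, ECG-derived heart rate and left ventricular dp/dt at 50 mmHg developed pressure were recorded at 100 mm/s. Values before and 5 min after dosing were compared by Student's t test, p < 0.05.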

For experiment [4], the species on record is Canis familiaris. Put plainly: Myocardial contractility was measured in dogs prior to the treatment with compound. The class given is functional, Canis lupus familiaris, Myocardium. Summed up:
as §2

Experiment [5] concerns Canis familiaris. Description: Heart beat rate was measured in dogs after 5 min of administration of 25 ug/Kg dose of the compound. Type of experiment: functional, Canis lupus familiaris. Put shortly:
as §2

The species entered for experiment [6] is Canis familiaris. Description: Heart beat rate was measured in dogs prior to the treatment with compound. The class given is functional, Canis lupus familiaris. Put shortly: as §2
For experiment [7], the system named is Canis familiaris. Put plainly: Compound was tested for its activity against altering of mean arterial blood pressure when administered with a dose of 25 ug/Kg; Could not significantly alter. As to conditions: Canis lupus familiaris; Artery. Type of experiment: functional, organism-based. Put shortly:
as §2

Experiment [8] deals with Canis familiaris. Description: Heart beat rate was measured in dogs after subsequent administration of 50 micorg/Kg 30 min after administration of 25 ug/Kg dose of the compound. The class given is functional, Canis lupus familiaris. Put shortly:
as §2

`CN(C)CCC=C1c2ccccc2C=Cc2ccccc21` [CYCLOBENZAPRINE]: the Dose in the experiment on Canis familiaris [1] amounted to 6.17 µM/kg; in the experiment with Canis familiaris [2] it was 3.99 µM/kg.
`C[N+]1(C)CCC(=C2c3ccccc3C=Cc3ccccc32)CC1.[I-]`: the Activity with Canis familiaris [3] was 3250 mmHg s-1; in the experiment listed under Canis familiaris [4], 2333 mmHg s-1; in the experiment with Canis familiaris [7] it was “Could not significantly alter”. Also, the Dose with Canis familiaris [1] turned out to be 0.042 µM/kg; in the experiment with Canis familiaris [2], 0.03 µM/kg. In addition, the Heart beat with Canis familiaris [5] was 174 beats min-1; in the experiment listed under Canis familiaris [6], 148 beats min-1; with Canis familiaris [8] it was 196 beats min-1.
Take `CCN(CC)CC(=O)Nc1c(C)cccc1C.Cl`: the values for the Dose with Canis familiaris [1] and with Canis familiaris [2] were 9.97 µM/kg and 5.54 µM/kg, respectively.
On to `CN(C)CCC=C1c2ccccc2CCc2ccccc21` [AMITRIPTYLINE], for which the Dose in the experiment on Canis familiaris [1] was 4.69 µM/kg; in the experiment with Canis familiaris [2], 3.97 µM/kg.
Turning to `CN1CCC(=C2c3ccccc3C=Cc3ccccc32)CC1` [CYPROHEPTADINE], the Dose amounted to 1.04 µM/kg with Canis familiaris [1] and 0.69 µM/kg in the experiment with Canis familiaris [2].
